# According to ChEMBL document CHEMBL1125119, “Pyrroloisoquinoline antidepressants. 3. A focus on serotonin” (J Med Chem, 1990):
# Legend:
# [1] = test system: Mus musculus; test: Tested in vivo for head twitches antagonizing activity in mice; assay type: functional
# [2] = test system: Rattus norvegicus; test: Tested in vivo for serotonin syndrome antagonizing activity in rat; assay type: functional
# [3] = target: norepinephrine transporter (Rattus norvegicus); test: Tested in vitro for norepinephrine (NE) neuronal uptake inhibition
# [4] = target: dopamine transporter (Rattus norvegicus); test: Tested in vitro for dopamine(DA) neuronal uptake inhibition
# [5] = target: serotonin transporter (Rattus norvegicus); test: Tested in vitro for serotonin(5-HT) neuronal uptake inhibition
# [6] = test system: Mus musculus; test: Tested in vivo for head twitches antagonizing activity in mice at a dose of 2 mg/kg; assay type: functional
# Outline: (§1)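 Male Swiss CD-1 mice (19–24 g), 10 per dose, received test compound s.c. 30 min later they got a subthreshold dose of L-5-hydroxytryptophan (50 mg/kg i.p.). After 15 min acclimation, presence or absence of head twitches was scored over 2 min. Results were expressed as percent responding or as ED50 by probit analysis, using at least three doses.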
# [7] = test system: Mus musculus; test: In vivo effect on Tetrabenazine ptosis activity in mice following i.p. administration.; assay type: functional; settings: ip
# [8] = test system: Rattus norvegicus; test: Tested in vivo for serotonin syndrome antagonizing activity in rat at a dose of 5 mg/kg; assay type: functional
# [9] = test system: Rattus norvegicus; test: Tested in vivo for serotonin syndrome antagonizing activity in rat on oral administration; assay type: functional
# [10] = test system: Mus musculus; test: Tested in vivo for head twitches antagonizing activity in mice at a dose of 5 mg/kg; assay type: functional; outline: as §1
# [11] = test system: Mus musculus; test: In vivo effect on Tetrabenazine motor activity in mice following i.p. administration.; assay type: functional; settings: ip
# [12] = test system: Rattus norvegicus; test: Tested in vivo for serotonin syndrome antagonizing activity in rat at a dose of 4 mg/kg; assay type: functional
# [13] = test system: Rattus norvegicus; test: Tested in vivo for serotonin syndrome antagonizing activity in rat at a dose of 40 mg/kg; assay type: functional; settings: read-out: Inhibition
# [14] = test system: dopamine transporter (Rattus norvegicus); test: Tested in vitro for dopamine(DA) neuronal uptake inhibition; remark: listed apart in the source
# [15] = test system: norepinephrine transporter (Rattus norvegicus); test: Tested in vitro for norepinephrine (NE) neuronal uptake inhibition; remark: listed apart in the source
# [16] = test system: Rattus norvegicus; test: Tested in vivo for serotonin syndrome antagonizing activity in rat at a dose of 4 mg/kg on oral administration; assay type: functional
# [17] = test system: serotonin transporter (Rattus norvegicus); test: Tested in vitro for serotonin(5-HT) neuronal uptake inhibition; remark: listed apart in the source
# [18] = test system: Rattus norvegicus; test: Tested in vivo for serotonin syndrome antagonizing activity in rat at a dose of 4 mg/kg
structure (smiles),measurement,setting,value
Fc1ccc([C@@H]2CCNC[C@H]2COc2ccc3c(c2)OCO3)cc1 [PAROXETINE],ED50,"[1]; Mus musculus, read-out: ED50",0.062 mg/kg
same,ED50,[2],0.49 mg/kg
"CSc1ccc(C2CN3CCC[C@@H]3c3ccccc32)cc1 (single isomer, unassigned; (+))",ED50,[1],0.043 mg/kg
CSc1ccc(C2CN3CCCC3c3c(C#N)cccc32)cc1.Cl (stereo unspecified),ED50,"[1]; Mus musculus, read-out: ED50",> 5 mg/kg
same,Ki,[3],390 nM
same,Ki,[4],2800 nM
same,Ki,[5],14.7 nM
Clc1ccc(C2CN3CCCC3c3ccccc32)c(Cl)c1 (stereo unspecified),ED50,"[1]; Mus musculus, read-out: ED50",~5 mg/kg
Clc1ccc(C2CN3CCCC3c3cc(Cl)ccc32)cc1 (stereo unspecified),Ki,[3],3.2 nM
same,inhibition in vivo at 2 mg/kg,[6],30%
same,Ki,[4],3.2 nM
same,ED50,[7],4 mg/kg
same,inhibition in vivo at 5 mg/kg,[8],22%
NC(=O)c1ccc(C2CN3CCCC3c3ccccc32)cc1 (stereo unspecified),ED50,"[1]; Mus musculus, read-out: ED50",~5 mg/kg
same,Ki,[3],90.2 nM
same,Ki,[4],84.5 nM
same,ED50,[9],4.5 mg/kg
CSc1ccc(C2CN3CCCC3c3ccc(Cl)cc32)cc1.Cl (stereo unspecified),Ki,[3],16.2 nM
same,inhibition in vivo at 5 mg/kg,[10],30%
same,Ki,[4],103 nM
same,ED50,[7],> 3 mg/kg
same,ED50,[11],> 3 mg/kg
same,Ki,[5],8.6 nM
FC(F)(F)c1ccc(C2CN3CCCC3c3ccccc32)cc1 (stereo unspecified),ED50,"[1]; Mus musculus, read-out: ED50",0.55 mg/kg
same,Ki,[3],10.6 nM
same,Ki,[4],128 nM
same,inhibition in vivo at 4 mg/kg,[12],5.8%
same,ED50,[7],~2 mg/kg
same,ED50,[11],> 3 mg/kg
CN(C)CCCN1c2ccccc2CCc2ccccc21 [IMIPRAMINE],ED50,"[1]; Mus musculus, read-out: ED50",> 50 mg/kg
same,ED50,[2],> 25 mg/kg
same,ED50,[7],0.98 mg/kg
same,ED50,[11],0.58 mg/kg
Clc1ccccc1C1CN2CCC[C@@H]2c2ccccc21 (stereo partly specified),ED50,"[1]; Mus musculus, read-out: ED50",> 25 mg/kg
same,ED50,[2],> 25 mg/kg
same,ED50,[7],0.17 mg/kg
same,ED50,[11],> 60 mg/kg
Br.CCSc1ccc(C2CN3CCCC3c3ccccc32)cc1 (stereo unspecified),ED50,"[1]; Mus musculus, read-out: ED50",0.54 mg/kg
same,inhibition in vivo at 40 mg/kg,[13],36%
same,ED50,[7],~3 mg/kg
same,ED50,[11],> 10 mg/kg
CSc1ccccc1C1CN2CCCC2c2ccccc21 (stereo unspecified),inhibition in vivo at 5 mg/kg,[10],30%
CN(C)CCCC1(c2ccc(F)cc2)OCc2cc(C#N)ccc21 (stereo unspecified) [CITALOPRAM],ED50,"[1]; Mus musculus, read-out: ED50",0.29 mg/kg
same,ED50,[2],0.78 mg/kg
Clc1ccc([C@@H]2CN3CCC[C@@H]3c3ccccc32)cc1,ED50,"[1]; Mus musculus, read-out: ED50",0.76 mg/kg
same,ED50,[7],0.14 mg/kg
same,inhibition in vivo at 5 mg/kg,[8],52%
same,ED50,[11],0.39 mg/kg
c1ccc([C@@H]2CN3CCC[C@@H]3c3ccccc32)cc1,ED50,"[1]; Mus musculus, read-out: ED50",> 25 mg/kg
same,ED50,[7],0.07 mg/kg
same,ED50,[11],0.34 mg/kg
COc1ccc(OC[C@H]2CN(C)CC[C@@H]2c2ccccc2)cc1 [FEMOXETINE],ED50,"[1]; Mus musculus, read-out: ED50",3.3 mg/kg
same,ED50,[2],11.4 mg/kg
same,ED50,[7],2.1 mg/kg
same,ED50,[11],3.5 mg/kg
CSc1ccc(C2CN3CCC[C@H]3c3c(Cl)cccc32)cc1.Cl (stereo partly specified),inhibition in vivo at 5 mg/kg,[10],30%
same,Inhibition,[14],10%
same,ED50,[7],3 mg/kg
same,ED50,[11],~1 mg/kg
same,Inhibition,[15],10%
same,Ki,[5],~100 nM
C[S+]([O-])c1ccc(C2CN3CCCC3c3ccccc32)cc1 (stereo in doubt; 11b),ED50,[1],0.55 mg/kg
same,Ki,[3],723 nM
same,Ki,[4],6180 nM
same,ED50,[11],> 3 mg/kg
same,Ki,[5],597 nM
CS(=O)(=O)c1ccc(C2CN3CCCC3c3ccccc32)cc1 (stereo unspecified),ED50,"[1]; Mus musculus, read-out: ED50",~5 mg/kg
same,ED50,[7],30 mg/kg
same,inhibition in vivo at 4 mg/kg,[16]; read-out: Inhibition,1.5%
CSc1ccc(C2CN3CCC[C@@H]3c3c(Cl)cccc32)cc1.Cl (stereo partly specified),ED50,"[1]; Mus musculus, read-out: ED50",1.04 mg/kg
same,Ki,[3],23.1 nM
same,Ki,[4],290 nM
same,ED50,[7],3 mg/kg
same,ED50,[11],3 mg/kg
same,Ki,[5],3 nM
CSc1ccc(C2CN3CCCC3c3c(Br)cccc32)cc1.Cl (stereo unspecified),ED50,"[1]; Mus musculus, read-out: ED50",> 5 mg/kg
N#Cc1ccc(C2CN3CCCC3c3ccccc32)cc1 (stereo unspecified),ED50,"[1]; Mus musculus, read-out: ED50",~3 mg/kg
same,ED50,[2],15 mg/kg
CNCCC(Oc1ccc(C(F)(F)F)cc1)c1ccccc1 (stereo unspecified) [FLUOXETINE],ED50,"[1]; Mus musculus, read-out: ED50",0.43 mg/kg
same,ED50,[2],12.7 mg/kg
"CSc1ccc(C2CN3CCC[C@@H]3c3ccccc32)cc1 (single isomer, unassigned; (-))",ED50,[1],~5 mg/kg
C#Cc1ccc(C2CN3CCCC3c3ccccc32)cc1 (stereo unspecified),ED50,"[1]; Mus musculus, read-out: ED50",~1 mg/kg
Br.CSc1ccc(C2CN3CCCC3c3c(C)cccc32)cc1 (stereo unspecified),ED50,"[1]; Mus musculus, read-out: ED50",0.16 mg/kg
same,Ki,[3],11.5 nM
same,Ki,[4],57.7 nM
same,ED50,[7],~1 mg/kg
same,ED50,[11],> 3 mg/kg
same,Ki,[5],2.4 nM
COc1cc(OC)c2c(c1)C1CCCN1CC2c1ccc(SC)cc1.Cl (stereo unspecified),ED50,"[1]; Mus musculus, read-out: ED50",~5 mg/kg
same,Inhibition,[14],67%
same,Inhibition,[17],68%
same,Inhibition,[15],55%
CSc1ccc(C2CN3CCC[C@@H]3c3ccccc32)cc1 (stereo in doubt; 3b),ED50,[1],0.081 mg/kg
same,ED50,[2],0.2 mg/kg
same,ED50,[7],0.4 mg/kg
same,ED50,[11],> 30 mg/kg
C[S+]([O-])c1ccc(C2CN3CCCC3c3ccccc32)cc1 (stereo in doubt; 11a),ED50,[1],>5 mg/kg
same,Inhibition,[14],2%
same,Inhibition,[17],12%
same,Inhibition,[15],4%
CSc1ccc([C@@H]2CN3CCC[C@H]3c3ccccc32)cc1,ED50,"[1]; Mus musculus, read-out: ED50",~10 mg/kg
same,inhibition in vivo at 4 mg/kg,[18],4.5%
same,ED50,[11],> 30 mg/kg
COc1ccccc1C1CN2CCCC2c2ccccc21 (stereo unspecified),ED50,"[1]; Mus musculus, read-out: ED50",0.81 mg/kg
same,ED50,[7],~0.3 mg/kg
same,inhibition in vivo at 4 mg/kg,[16],5.2%
same,ED50,[11],~0.6 mg/kg
CC(=O)Nc1ccc(C2CN3CCCC3c3ccccc32)cc1 (stereo unspecified),ED50,"[1]; Mus musculus, read-out: ED50",0.31 mg/kg
same,ED50,[2],1.37 mg/kg
same,ED50,[7],0.04 mg/kg
same,ED50,[11],0.04 mg/kg
